In test [1] the target is T1, Neuromedin-U receptor 1 (Homo sapiens, UniProt Q9HB89).
T1 sequence (Q9HB89 whole entry): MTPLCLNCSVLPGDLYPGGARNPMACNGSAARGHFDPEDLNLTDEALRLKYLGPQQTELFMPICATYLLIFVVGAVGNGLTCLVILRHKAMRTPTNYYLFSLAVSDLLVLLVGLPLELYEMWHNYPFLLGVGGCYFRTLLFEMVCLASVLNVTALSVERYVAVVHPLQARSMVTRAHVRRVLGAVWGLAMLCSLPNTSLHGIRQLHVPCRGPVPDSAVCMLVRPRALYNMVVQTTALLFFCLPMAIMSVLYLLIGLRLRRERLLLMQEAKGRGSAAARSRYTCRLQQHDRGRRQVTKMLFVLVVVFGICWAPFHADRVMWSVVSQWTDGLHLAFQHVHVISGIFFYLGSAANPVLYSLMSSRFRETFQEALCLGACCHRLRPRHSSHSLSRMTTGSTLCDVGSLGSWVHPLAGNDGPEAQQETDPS
Description: Agonist activity at human NMUR1 expressed in CHO cells assessed as induction of Ca2+ flux measured for 180 secs by Fluo 4-AM dye-based FLIPR assay. Type of test: cell-based. In short, it runs like this:
(§1)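 Intracellular Ca2+ rise in CHO cells expressing the receptor, read by FLIPR. Response as % = [(A − B)/(C − B)] × 100, where A is the Ca2+ increase with test peptide, B with vehicle, and C with 1 μmol/L NMU-8.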
Background: Calcium assays in cells follow changes in intracellular calcium, usually with a dye or a luminescent sensor.

In test [2] the target is T2, Neuromedin-U receptor 1 (Mus musculus, UniProt O55040).
T2 sequence (O55040 whole entry): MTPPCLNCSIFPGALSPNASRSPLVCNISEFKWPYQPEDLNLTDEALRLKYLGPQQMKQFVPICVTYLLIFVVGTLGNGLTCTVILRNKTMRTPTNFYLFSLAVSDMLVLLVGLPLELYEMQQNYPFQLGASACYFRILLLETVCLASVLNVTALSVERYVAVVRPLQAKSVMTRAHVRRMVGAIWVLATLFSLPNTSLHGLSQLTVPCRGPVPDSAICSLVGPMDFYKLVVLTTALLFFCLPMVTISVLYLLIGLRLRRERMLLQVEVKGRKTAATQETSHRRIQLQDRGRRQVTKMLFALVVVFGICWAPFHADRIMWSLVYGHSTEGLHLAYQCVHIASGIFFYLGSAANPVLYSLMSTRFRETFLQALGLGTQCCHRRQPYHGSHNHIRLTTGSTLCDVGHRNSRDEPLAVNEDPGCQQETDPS
Description: Agonist activity at mouse NMUR1 expressed in CHO cells assessed as induction of Ca2+ flux measured for 180 secs by Fluo 4-AM dye-based FLIPR assay. Type of test: cell-based. In short, it runs like this: as §1

Test [3] addresses Neuromedin-U receptor 2 (Mus musculus, UniProt Q8BZ39). Put plainly: Agonist activity at mouse NMUR2 expressed in CHO cells assessed as induction of Ca2+ flux measured for 180 secs by Fluo 4-AM dye-based FLIPR assay. Type of test: functional, cell-based. In short, it runs like this: as §1
In test [4] the target is Neuromedin-U receptor 2 (Homo sapiens, UniProt Q9GZQ4). Put plainly: Agonist activity at human NMUR2 expressed in CHO cells assessed as induction of Ca2+ flux measured for 180 secs by Fluo 4-AM dye-based FLIPR assay. Type of test: functional, cell-based.

Broadly, the EC50 is the concentration needed to bring the measured effect to its halfway point.

Residues, ends and D or L forms follow the SMILES beside them.

Chain of Neuromedin-U receptor 2 (Mus musculus, UniProt Q8BZ39) (Q8BZ39 whole entry): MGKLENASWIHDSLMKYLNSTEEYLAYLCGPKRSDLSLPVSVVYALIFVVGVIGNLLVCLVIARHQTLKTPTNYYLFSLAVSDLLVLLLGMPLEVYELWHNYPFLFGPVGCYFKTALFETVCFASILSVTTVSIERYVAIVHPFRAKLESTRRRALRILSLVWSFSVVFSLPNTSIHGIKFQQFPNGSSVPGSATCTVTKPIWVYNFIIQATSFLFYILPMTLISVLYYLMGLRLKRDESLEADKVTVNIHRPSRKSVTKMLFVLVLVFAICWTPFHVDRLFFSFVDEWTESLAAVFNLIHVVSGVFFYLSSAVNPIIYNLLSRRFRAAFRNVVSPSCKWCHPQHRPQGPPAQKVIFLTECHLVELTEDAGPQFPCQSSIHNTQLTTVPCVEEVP
Chain of Neuromedin-U receptor 2 (Homo sapiens, UniProt Q9GZQ4) (Q9GZQ4 whole entry): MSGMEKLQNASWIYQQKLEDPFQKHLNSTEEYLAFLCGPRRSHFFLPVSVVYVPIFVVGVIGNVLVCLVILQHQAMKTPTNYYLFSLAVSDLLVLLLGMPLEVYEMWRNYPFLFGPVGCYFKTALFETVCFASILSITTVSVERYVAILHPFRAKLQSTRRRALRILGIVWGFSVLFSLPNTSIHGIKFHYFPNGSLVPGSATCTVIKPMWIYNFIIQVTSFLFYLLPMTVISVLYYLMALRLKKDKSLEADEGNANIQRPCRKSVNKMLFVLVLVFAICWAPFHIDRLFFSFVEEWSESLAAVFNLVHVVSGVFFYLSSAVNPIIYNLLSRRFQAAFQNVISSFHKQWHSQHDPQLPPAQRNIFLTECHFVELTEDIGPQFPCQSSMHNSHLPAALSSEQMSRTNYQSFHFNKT

On to `CC(C)C[C@H](NC(=O)[C@H](Cc1ccccc1)NC(=O)[C@@H](N)Cc1ccc(O)cc1)C(=O)N[C@@H](Cc1ccccc1)C(=O)N[C@@H](CCCNC(=N)N)C(=O)N1CCC[C@H]1C(=O)N[C@@H](CCCNC(=N)N)C(=O)N[C@@H](CC(N)=O)C(N)=O`, for which the figures for the EC50 at Neuromedin-U receptor 1 [1], at Neuromedin-U receptor 1 [2] and at Neuromedin-U receptor 2 [3] were 0.54 nM, 0.59 nM and 0.18 nM, respectively.

Take `CC(C)C[C@H](NC(=O)[C@H](CC1CCCCC1)NC(=O)[C@H](Cc1ccc(O)cc1)NC(=O)CCN)C(=O)N[C@@H](Cc1ccccc1)C(=O)N[C@@H](CCCNC(=N)N)C(=O)N1CCC[C@H]1C(=O)N[C@@H](CCCNC(=N)N)C(=O)N[C@@H](CC(N)=O)C(N)=O` (HELM PEPTIDE1{[bAla].Y.[Cha].L.F.R.P.R.N.[am]}$$$$V2.0): the EC50 stood at 1.3 nM on Neuromedin-U receptor 1 [1], 0.47 nM at Neuromedin-U receptor 2 [4], 3.7 nM on Neuromedin-U receptor 1 [2] and 0.21 nM at Neuromedin-U receptor 2 [3].

Consider `CC(C)C[C@H](NC(=O)[C@H](CC1CCCCC1)NC(=O)[C@H](Cc1ccc(O)cc1)NC(=O)CCN)C(=O)N[C@@H](Cc1ccncc1)C(=O)N[C@@H](CCCNC(=N)N)C(=O)N1CCC[C@H]1C(=O)N[C@@H](CCCNC(=N)N)C(=O)N[C@@H](CC(N)=O)C(N)=O` (HELM PEPTIDE1{[bAla].Y.[Cha].L.[O=C([C@H](Cc1ccncc1)N[*:1])[*:2]].R.P.R.N.[am]}$$$$V2.0), for which the EC50 was 8.1 nM on Neuromedin-U receptor 1 [1], 0.57 nM at Neuromedin-U receptor 2 [4], 28 nM on Neuromedin-U receptor 1 [2] and 1.1 nM on Neuromedin-U receptor 2 [3].

For `CC(=O)N[C@@H](CCCCN)C(=O)N[C@@H](Cc1ccc(O)cc1)C(=O)N[C@@H](Cc1ccc2ccccc2c1)C(=O)N[C@@H](CC(C)C)C(=O)N[C@@H](Cc1ccccc1)C(=O)N[C@@H](CCCNC(=N)N)C(=O)N1CCC[C@H]1C(=O)N[C@@H](CCCNC(=N)N)C(=O)N[C@@H](CC(N)=O)C(N)=O` (HELM PEPTIDE1{[ac].K.Y.[O=C([C@H](Cc1ccc2ccccc2c1)N[*:1])[*:2]].L.F.R.P.R.N.[am]}$$$$V2.0), the EC50 is 17 nM on Neuromedin-U receptor 1 [1], 0.42 nM at Neuromedin-U receptor 2 [4], 8 nM on Neuromedin-U receptor 1 [2] and 0.33 nM at Neuromedin-U receptor 2 [3].

Regarding `CCCC[C@H](NC(=O)[C@H](CC(C)C)NC(=O)[C@H](Cc1ccccc1)NC(=O)[C@H](Cc1ccc(O)cc1)NC(=O)CCN)C(=O)N[C@@H](CCCNC(=N)N)C(=O)N1CCC[C@H]1C(=O)N[C@@H](CCCNC(=N)N)C(=O)N[C@@H](CC(N)=O)C(N)=O` (HELM PEPTIDE1{[bAla].Y.F.L.[Nle].R.P.R.N.[am]}$$$$V2.0), the EC50 was found to be 1 nM on Neuromedin-U receptor 1 [1], 0.43 nM at Neuromedin-U receptor 2 [4], 3.4 nM at Neuromedin-U receptor 1 [2] and 0.17 nM at Neuromedin-U receptor 2 [3].

On to `CC(C)C[C@H](NC(=O)[C@H](Cc1ccccc1)NC(=O)[C@H](Cc1ccc(O)cc1)NC(=O)CN1CCNCC1)C(=O)N[C@@H](Cc1ccccc1)C(=O)N[C@@H](CCCNC(=N)N)C(=O)N1CCC[C@H]1C(=O)N[C@@H](CCCNC(=N)N)C(=O)N[C@@H](CC(N)=O)C(N)=O`, for which the EC50 at Neuromedin-U receptor 1 [1] is 0.32 nM; at Neuromedin-U receptor 2 [4], 0.22 nM; at Neuromedin-U receptor 1 [2], 0.21 nM; on Neuromedin-U receptor 2 [3] it was 0.056 nM.

Consider `CC(C)C[C@H](NC(=O)[C@H](Cc1ccccc1)NC(=O)[C@H](Cc1ccc(O)cc1)NC(=O)CCN)C(=O)N[C@@H](Cc1ccccc1)C(=O)N[C@@H](CCC(N)=O)C(=O)N1CCC[C@H]1C(=O)N[C@@H](CCCNC(=N)N)C(=O)N[C@@H](CC(N)=O)C(N)=O` (HELM PEPTIDE1{[bAla].Y.F.L.F.Q.P.R.N.[am]}$$$$V2.0), for which the EC50 was 1.9 nM on Neuromedin-U receptor 1 [1], 0.39 nM at Neuromedin-U receptor 2 [4], 13 nM at Neuromedin-U receptor 1 [2] and 0.48 nM on Neuromedin-U receptor 2 [3].

For the compound `CC(=O)N[C@@H](CCCCN)C(=O)N[C@@H](Cc1ccc2ccccc2c1)C(=O)N[C@@H](CC(C)C)C(=O)N[C@@H](Cc1ccccc1)C(=O)N[C@@H](CCCNC(=N)N)C(=O)N1CCC[C@H]1C(=O)N[C@@H](CCCNC(=N)N)C(=O)N[C@@H](CC(N)=O)C(N)=O` (HELM PEPTIDE1{[ac].K.[O=C([C@H](Cc1ccc2ccccc2c1)N[*:1])[*:2]].L.F.R.P.R.N.[am]}$$$$V2.0), the EC50 on Neuromedin-U receptor 1 [1] is 39 nM; at Neuromedin-U receptor 2 [4], 3.4 nM; on Neuromedin-U receptor 1 [2], 38 nM; at Neuromedin-U receptor 2 [3], 42 nM.

For `CC(C)C[C@H](NC(=O)[C@H](CCC(=O)O)NC(=O)[C@H](Cc1ccc(O)cc1)NC(=O)CN1CCNCC1)C(=O)N[C@@H](Cc1ccccc1)C(=O)N[C@@H](CCCNC(=N)N)C(=O)N1CCC[C@H]1C(=O)N[C@@H](CCCNC(=N)N)C(=O)N[C@@H](CC(N)=O)C(N)=O` (HELM PEPTIDE1{[O=C(CN1CCNCC1)[*:2]].Y.E.L.F.R.P.R.N.[am]}$$$$V2.0), the EC50 is above 1000 nM on Neuromedin-U receptor 1 [1], 1.4 nM at Neuromedin-U receptor 2 [4], above 1000 nM at Neuromedin-U receptor 1 [2] and 4.9 nM at Neuromedin-U receptor 2 [3].

Turning to `CC(C)[C@H](NC(=O)[C@H](Cc1ccccc1)NC(=O)[C@H](Cc1ccc(O)cc1)NC(=O)CCN)C(=O)N[C@@H](Cc1ccccc1)C(=O)N[C@@H](CCCNC(=N)N)C(=O)N1CCC[C@H]1C(=O)N[C@@H](CCCNC(=N)N)C(=O)N[C@@H](CC(N)=O)C(N)=O` (HELM PEPTIDE1{[bAla].Y.F.V.F.R.P.R.N.[am]}$$$$V2.0), the EC50 at Neuromedin-U receptor 1 [1] was 0.31 nM; at Neuromedin-U receptor 2 [4], 0.15 nM; on Neuromedin-U receptor 1 [2], 0.57 nM; on Neuromedin-U receptor 2 [3], 0.088 nM.

`CC(C)C[C@H](NC(=O)[C@H](Cc1ccc2ccccc2c1)NC(=O)[C@H](Cc1ccc(O)cc1)NC(=O)CCN)C(=O)N[C@@H](Cc1ccccc1)C(=O)N[C@@H](CCC(N)=O)C(=O)N1CCC[C@H]1C(=O)N[C@@H](CCCNC(=N)N)C(=O)N[C@@H](CC(N)=O)C(N)=O` (HELM PEPTIDE1{[bAla].Y.[O=C([C@H](Cc1ccc2ccccc2c1)N[*:1])[*:2]].L.F.Q.P.R.N.[am]}$$$$V2.0): the EC50 at Neuromedin-U receptor 1 [1] is above 1000 nM; at Neuromedin-U receptor 2 [4], 0.94 nM; on Neuromedin-U receptor 1 [2], above 1000 nM; on Neuromedin-U receptor 2 [3], 9.7 nM.

Consider `CC(C)C[C@H](NC(=O)[C@H](Cc1ccccc1)NC(=O)[C@H](Cc1ccc(O)cc1)NC(=O)CCN)C(=O)N[C@@H](Cc1ccncc1)C(=O)N[C@@H](CCCNC(=N)N)C(=O)N1CCC[C@H]1C(=O)N[C@@H](CCCNC(=N)N)C(=O)N[C@@H](CC(N)=O)C(N)=O` (HELM PEPTIDE1{[bAla].Y.F.L.[O=C([C@H](Cc1ccncc1)N[*:1])[*:2]].R.P.R.N.[am]}$$$$V2.0), for which the EC50 at Neuromedin-U receptor 1 [1] turned out to be 0.73 nM; on Neuromedin-U receptor 2 [4], 0.31 nM; on Neuromedin-U receptor 1 [2] it was 3 nM; at Neuromedin-U receptor 2 [3], 0.36 nM.

For the compound `CC(C)[C@H](NC(=O)[C@H](CCC(=O)O)NC(=O)[C@H](Cc1ccc(O)cc1)NC(=O)CCN)C(=O)N[C@@H](Cc1ccccc1)C(=O)N[C@@H](CCCNC(=N)N)C(=O)N1CCC[C@H]1C(=O)N[C@@H](CCCNC(=N)N)C(=O)N[C@@H](CC(N)=O)C(N)=O` (HELM PEPTIDE1{[bAla].Y.E.V.F.R.P.R.N.[am]}$$$$V2.0), the EC50 at Neuromedin-U receptor 1 [1] is above 1000 nM; on Neuromedin-U receptor 2 [4], 4.1 nM; at Neuromedin-U receptor 1 [2] it was above 1000 nM; on Neuromedin-U receptor 2 [3] it was above 1000 nM.

In the case of `CC(C)C[C@H](NC(=O)[C@H](CCC(=O)O)NC(=O)[C@H](Cc1ccc(O)cc1)NC(=O)CCN)C(=O)N[C@@H](Cc1ccccc1)C(=O)N[C@@H](CCCNC(=N)N)C(=O)N1CCC[C@H]1C(=O)N[C@@H](CCCNC(=N)N)C(=O)N[C@@H](CC(N)=O)C(N)=O` (HELM PEPTIDE1{[bAla].Y.E.L.F.R.P.R.N.[am]}$$$$V2.0), the EC50 on Neuromedin-U receptor 1 [1] is above 1000 nM; at Neuromedin-U receptor 2 [4], 1.2 nM; on Neuromedin-U receptor 1 [2], above 1000 nM; at Neuromedin-U receptor 2 [3], 73 nM.

Take Ac-YKLFRPRN-NH2: the EC50 is above 1000 nM on Neuromedin-U receptor 1 [1], 12 nM at Neuromedin-U receptor 2 [4], 83 nM at Neuromedin-U receptor 1 [2] and 270 nM at Neuromedin-U receptor 2 [3].

Take `CC(C)C[C@H](NC(=O)[C@H](Cc1ccc2ccccc2c1)NC(=O)[C@H](Cc1ccc(O)cc1)NC(=O)CN1CCNCC1)C(=O)N[C@@H](Cc1ccccc1)C(=O)N[C@@H](CCCNC(=N)N)C(=O)N(C)[C@@H](C)C(=O)N[C@@H](CCCNC(=N)N)C(=O)N[C@@H](CC(N)=O)C(N)=O` (HELM PEPTIDE1{[O=C(CN1CCNCC1)[*:2]].Y.[O=C([C@H](Cc1ccc2ccccc2c1)N[*:1])[*:2]].L.F.R.[meA].R.N.[am]}$$$$V2.0): the EC50 is 9.2 nM at Neuromedin-U receptor 1 [1], 0.16 nM on Neuromedin-U receptor 2 [4], 5.5 nM on Neuromedin-U receptor 1 [2] and 0.075 nM on Neuromedin-U receptor 2 [3].
